Screening results: PubChem BioAssay, several laboratories
An excerpt weighted towards active compounds, which were near 5% of everything screened.
Mdm2 MdmX PPI: human Mdm2/MdmX binding inhibition | O15151+Q00987 | SaOS-2 split-luciferase Mdm2/MdmX complementation, luminescence | inhibition, % at 8 µM | hit rate 3% among 330,000 | AID 485346;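 active = inhibition of at least 50% at 8 µM in the primary screen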
Target sequence (O15151 whole entry, looked up): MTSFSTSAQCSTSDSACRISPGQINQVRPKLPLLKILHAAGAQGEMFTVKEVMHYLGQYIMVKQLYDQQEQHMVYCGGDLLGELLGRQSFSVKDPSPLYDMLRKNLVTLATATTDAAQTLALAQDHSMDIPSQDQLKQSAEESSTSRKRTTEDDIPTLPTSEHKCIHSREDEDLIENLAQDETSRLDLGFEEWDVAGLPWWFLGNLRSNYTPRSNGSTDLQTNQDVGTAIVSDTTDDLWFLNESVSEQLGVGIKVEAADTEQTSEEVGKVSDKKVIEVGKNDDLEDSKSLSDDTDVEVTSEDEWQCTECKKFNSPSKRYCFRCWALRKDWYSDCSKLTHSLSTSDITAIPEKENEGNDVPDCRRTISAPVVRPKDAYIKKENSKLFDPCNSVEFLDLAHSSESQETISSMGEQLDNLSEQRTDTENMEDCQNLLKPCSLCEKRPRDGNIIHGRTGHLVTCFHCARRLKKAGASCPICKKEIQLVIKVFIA
Target sequence (Q00987 whole entry, looked up): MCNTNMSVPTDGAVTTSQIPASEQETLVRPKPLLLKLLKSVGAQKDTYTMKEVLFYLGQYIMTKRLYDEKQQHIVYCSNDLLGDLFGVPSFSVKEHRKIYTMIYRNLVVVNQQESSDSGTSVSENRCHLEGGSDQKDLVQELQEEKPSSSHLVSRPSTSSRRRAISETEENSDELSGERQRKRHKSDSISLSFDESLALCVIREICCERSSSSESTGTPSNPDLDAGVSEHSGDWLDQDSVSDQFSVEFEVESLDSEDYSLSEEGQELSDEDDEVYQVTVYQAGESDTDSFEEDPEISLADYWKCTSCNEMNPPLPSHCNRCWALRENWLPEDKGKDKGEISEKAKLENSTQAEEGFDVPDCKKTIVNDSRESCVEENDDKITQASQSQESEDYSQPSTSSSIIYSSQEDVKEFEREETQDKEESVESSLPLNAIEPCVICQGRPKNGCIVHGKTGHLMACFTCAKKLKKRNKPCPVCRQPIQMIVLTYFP
Beta cell apopt: blocks beta cell apoptosis | INS-1E cytokine-induced death, ATP luminescence, 48 h; percent of positive-control rescue, neutral wells zero | protection from apoptosis, % (test concentration not listed) | hit rate 0.8% among 300,000;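 active = Every replicate reaches about 75%, or at least half do and their mean reaches it too, limit read from the data; inconclusive = At least half of replicates reach the limit but their mean does not; inactive = Under half of replicates reach the limit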;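 also: 0% = cytokine-treated negative control wells and 100% = positive control rescue; higher means more ATP so stronger rescue from cytokine killing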
XBP1 UPR activ: activators of adaptive arm of unfolded protein response (XBP1). activation, % at 20 µM. CHO-XBP1 luciferase reporter, IRE1-XBP1 UPR activation, luminescence; percent of tunicamycin response, DMSO as zero. hit rate 0.33% among 330,000;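 active = versus positive control, 20 µM dose yields 30% or more activation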;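 also: 100% = tunicamycin at 10 µg/mL and 0% = DMSO only wells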
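Material: CHO cell line with stable XBP1 luciferase reporter; buffer or medium: F12 medium containing 10% fetal bovine serum; compound: single point, 20 µM final compound, 1% DMSO; incubation: 6 h treatment, 37 °C; measured by: glow luminescence from Steady-Glo reagent; evaluation: activation, % of tunicamycin; control set: tunicamycin high, DMSO low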
CSC inhib: cancer stem cell inhibition; cancer stem cell-like cells viability, luminescence; inhibition, % at 7.5 µM; hit rate 1.1% among 300,000; AID 2717; in the data active = inhibition above about 75%; inconclusive = no clear call, values can overlap the other calls; tested in HMLE shEcad cells
T cruzi inh: T. cruzi replication inhibition; T. cruzi beta-gal in NIH3T3, luminescence, 90 h; hit rate 1.4% among 300,000; inhibition, % (test concentration not listed); AID 1885;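 active = mean inhibition across valid replicates above about 55%, limit read from the data; inconclusive = mean below that limit but half or more replicates reach it; inactive = mean below it, under half of replicates reach it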;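 also: signal also drops with host cell toxicity which is not excluded here; 0% = plate median of DMSO wells and 100% = zero luminescence signal; higher percent means less beta-gal luminescence so fewer parasites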
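System: Mouse NIH/3T3 fibroblasts infected with β-gal-expressing T. cruzi Tulahuen C4 | Quantity: NIH/3T3 cells, 5,000 per well | Reagent: 5000 reporter trypomastigotes per well | Dosing: Compound pinned at 50 nL/well, DMSO | Schedule: 3 h host attachment, then at least 90 h co-culture | Detection: GalScreen luminescence, 60 min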
UPR CHOP act: activators of apoptotic arm of unfolded protein response (CHOP); CHO-CHOP luciferase reporter, UPR activation, luminescence; percent of tunicamycin response over DMSO baseline; activation, % at 10 µM; hit rate 0.34% among 330,000;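 active = at 10 µM dose, activation of 40% or more, normalized to positive control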;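 also: 100% = tunicamycin at 10 µg/mL and 0% = DMSO alone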
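Dosing – one dose, 10 µM in 0.5% DMSO · System – CHO-CHOP cells, stable luciferase reporter of PERK-eIF2a-CHOP signalling · Input – 500 cells/well · Control set – tunicamycin 10 µg/mL final as positive, DMSO-only wells as negative · Timing – 6 h compound treatment, 37 °C · Measure – % activation vs tunicamycin · Technique – luminescence read with Steady-Glo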
Mdm2 MdmX conf: confirmation of human Mdm2/MdmX interaction inhibitors. inhibition, % at 8 µM. Mdm2-MdmX binding, luminescent assay. shares compounds with Mdm2 MdmX PPI. hit rate 55% among 10,000; in the data active = inhibition above about 40%
Full FLuc ctr: counter-screen for Mdm2/MdmX inhibitors: full-length luciferase. shares compounds with Mdm2 MdmX PPI. SaOS-2 full-length luciferase counterscreen, luminescence. AID 504607. inhibition, % at 8 µM. hit rate 77% among 6,200;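 active = mean inhibition at 8 µM reaching about 37%, which flags the compound as non-specific, limit read from the data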;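 also: p53-null SaOS-2 cells with luciferase driven by a doxycycline-inducible promoter; compound on cells about two nights before reading with doxycycline added after day one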
An asterisk follows results filed as active; ? = inconclusive; / = not tested or not shown.

SMILES	Mdm2 MdmX PPI	Beta cell apopt	XBP1 UPR activ	CSC inhib	T cruzi inh	UPR CHOP act	Mdm2 MdmX conf	Full FLuc ctr
O=C(/C=C/c1cccc([N+](=O)[O-])c1)c1cccs1	74*	1	17	37	-3	25	57*	74*
CCCc1nc(SCC(=O)N2CCC(Cc3ccccc3)CC2)c2c(=O)n(C)c(=O)n(C)c2n1	60*	4	-4	10	34	1	42*	79*
CCN(CC)CCn1c2ccccc2c2cnc(N)c(C#N)c21	63*	93*	-5	-1	65*	0	27	/
NC(=O)NCCCC(=O)NCC(c1ccccc1Cl)c1c[nH]c2ccccc12 (stereo not drawn)	18	5	-5	-15	8	2	/	/
COc1cccc(/C=N/NC(=O)c2cc(-c3ccccn3)nc3ccccc23)c1O	76*	93*	-1	17	/	0	60*	40*
CCCn1c(NC(=O)c2cccc(S(=O)(=O)N3CCCC3)c2)nc2ccccc21	93*	21	-3	/	48	1	76*	57*
CCOC(=O)c1c(NC(=O)CSc2nc3c(c(=O)n(C)c(=O)n3C)n2C(C)C)sc(C)c1C	-5	-7	0	-12	-8	-1	/	/
Cc1ccc(/C(N)=N/OC(=O)c2cccc(Cn3cc(C(F)(F)F)ccc3=O)c2)cc1	89*	99*	1	7	17	2	50*	76*
CC(=O)c1ccc(-c2cccc(-c3cc(=O)oc4ccc(C(C)(C)C)cc34)c2)cc1	24	/	4	/	/	1	/	/
COc1ccc(OC)c2sc(N(CCCN(C)C)C(=O)c3ccc(S(=O)(=O)N4CCc5ccccc5C4)cc3)nc12	99*	100*	-10	101*	60*	-9	100*	1
Cc1cc(C)c2nc(/N=C(\N)NC(=O)c3ccccc3)nc(C)c2c1	37	2	1	-3	9	1	/	/
Cc1cc(C)n(-c2nc(NCCN(C)C)c3c4c(sc3n2)CCCC4)n1	100*	112*	17	53	50	4	89*	21
CCOC(=O)c1ccccc1NC(=O)COC(=O)CN1C(=O)NC2(CCCC2)C1=O	19	/	-3	-8	-5	0	/	/
Cc1ccc(S(=O)(=O)c2nc(S(C)(=O)=O)sc2N2CCC(O)CC2)cc1	20	-5	-6	-22	?	1	/	/
CC(C)[C@H](NC(=O)c1ccccc1Cl)C(=O)Nc1nc(-c2ccccn2)cs1	64*	32	0	17	66*	0	53*	36
CC(=O)NC1=NN(C(C)=O)C(C)(c2ccc3ccccc3c2)S1 (stereo not drawn)	21	-4	-1	-9	11	0	/	/
C=CC(=O)Nc1sc2c(c1C(N)=O)CCCC2	53*	-29	-5	30	-9	1	12	/
Cc1ccccc1OCCSc1nnc(-c2cccnc2)n1N	25	-5	1	-11	3	-1	/	/
COc1ccccc1C(=O)N(CCC1CCCN1C)c1nc2ccccc2s1 (stereo not drawn)	82*	4	-4	9	50	-2	79*	106*
CN(C)C1(CN=Cc2cc(Cl)cc([N+](=O)[O-])c2O)CCCCC1	13	-5	4	7	23	0	/	/
Cc1ccc(NC(=O)C(C)OC(=O)/C=C/c2ccccc2)cc1S(=O)(=O)N1CCOCC1 (stereo not drawn)	12	/	-2	-4	-5	1	/	/
O=C(c1ccccc1)c1ccc(OCCO)cc1	12	1	3	-8	-2	2	/	/
CC(=O)c1ccc(NC(=O)c2ccc(NC(=O)c3ccco3)cc2)cc1	71*	-2	3	-4	-5	2	13	/
CCN(CC)c1ccc(/C=C(/C#N)c2nc3ccc(C)cc3[nH]2)c(OC(C)C)c1	52*	48	6	-18	84*	1	44*	79*
Cc1ccc(-c2nc(-c3ccccc3)no2)c(Cl)c1	52*	/	-9	6	-13	-10	62*	163*
SMILES	Mdm2 MdmX PPI	Beta cell apopt	XBP1 UPR activ	CSC inhib	T cruzi inh	UPR CHOP act	Mdm2 MdmX conf	Full FLuc ctr
COc1ccc(-c2cc(C3CCN(CC(O)C(F)(F)F)CC3)[nH]n2)cc1 (stereo not drawn)	3	/	-1	/	1	2	/	/
O=C1N/C(=C\c2ccc(N3CCOCC3)c(F)c2)C(=O)N1Cc1ccccc1	73*	28	12	52	0	4	40*	74*
CCN=C(N/N=C/c1ccc([N+](=O)[O-])cc1)SC	-2	/	0	-6	-13	4	/	/
Cc1noc(C)c1S(=O)(=O)N(C)C[C@H]1Oc2ccc(NS(=O)(=O)c3ccccc3)cc2C(=O)N([C@H](C)CO)C[C@@H]1C	-1	5	-4	4	/	1	/	/
COc1cccc(-c2cc(-c3cccnc3)c(C#N)c(N)n2)c1	22	4	0	-11	2	-1	/	/
CC(C)C(=O)NC(c1ccc(Cl)cc1Cl)c1ccc2cccnc2c1O (stereo not drawn)	84*	/	0	100*	40	2	91*	22
CCN1CCN(c2ccc(S(=O)(=O)N3CCCCC3)cc2NC(=O)Cc2ccccc2)CC1	11	-4	-2	-9	45	3	/	/
Cc1c(N=c2scc(-c3ccccc3)n2C)c(=O)n(-c2ccccc2)n1C	16	-2	-1	-14	6	1	/	/
COc1ccccc1NC(=O)N1CCC(c2nc3cc(C)c(C)cc3[nH]2)CC1	57*	15	12	67	41	-1	70*	72*
ON=C1c2cc(OCCN3CCCCC3)ccc2-c2ccc(OCCN3CCCCC3)cc21	97*	14	-7	-15	61*	6	70*	91*
Cc1sc2ncnc(Sc3nnc4sc5ccccc5n34)c2c1C	37	-9	-2	3	-17	2	/	/
c1ccc2c(c1)c1ccccc1n1c(-c3ccc4c(c3)OCO4)nnc21	4	7	6	/	12	-2	/	/
CCc1c(C)sc(NC(=O)CSc2nc3c(c(C(F)(F)F)n2)CCc2ccccc2-3)c1C#N	75*	10	5	8	10	1	17	/
COc1ccccc1C(=O)NCCNc1nc2cc(C)cc(C)c2cc1C#N	14	1	2	13	3	-1	/	/
CC1=CC(=O)C(C(C)C)=C/C1=C(\c1cc(C(C)C)c(OP(=O)(O)O)cc1C)c1ccccc1C(=O)O	75*	4	-6	101*	-8	1	68*	50*
Cc1ccc(S(=O)(=O)c2ncccc2[N+](=O)[O-])cc1	90*	51	-8	48	65*	-10	77*	52*
CCOc1cc(C(=O)Nc2ncn[nH]2)cc(OCC)c1OCC	29	-5	3	-7	-1	0	/	/
CCOC(=O)C1=C(C)Nc2ccccc2N=C1N	-17	-3	-2	-8	5	1	/	/
Cc1ccc(C(=O)Nc2cccc(C(=O)NCc3ccccc3)c2)o1	2	0	0	-2	5	-1	/	/
